Source: ChEMBL document CHEMBL4706620, “Design, synthesis, biological activity evaluation of 3-(4-phenyl-1H-imidazol-2-yl)-1H-pyrazole derivatives as potent JAK 2/3 and aurora A/B kinases multi-targeted inhibitors” (Eur J Med Chem, 2021)

Tests used:
Aurora kinase A = target: T1, Aurora kinase A (Homo sapiens, UniProt O14965); test: Inhibition of Aurora A (unknown origin) incubated for 40 mins in presence of ATP by Kinase-glo luminescence assay
T1 sequence (O14965 whole entry): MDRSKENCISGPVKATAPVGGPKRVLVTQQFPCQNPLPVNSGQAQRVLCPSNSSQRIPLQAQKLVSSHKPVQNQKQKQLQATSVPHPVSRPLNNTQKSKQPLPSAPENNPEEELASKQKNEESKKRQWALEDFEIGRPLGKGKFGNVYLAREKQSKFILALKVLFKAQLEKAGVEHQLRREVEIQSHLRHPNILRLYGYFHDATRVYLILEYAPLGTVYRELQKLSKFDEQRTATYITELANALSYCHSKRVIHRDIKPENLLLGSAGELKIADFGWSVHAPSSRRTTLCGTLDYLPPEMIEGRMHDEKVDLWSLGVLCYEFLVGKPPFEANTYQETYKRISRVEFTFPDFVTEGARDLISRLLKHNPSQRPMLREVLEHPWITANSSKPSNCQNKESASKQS

K562 [1] = test: Antiproliferative activity against human K562 cells assessed as reduction in cell growth measured after 72 hrs by CCK8 assay; format: functional, cell-based; conditions: K562, 72 h
HCT-116 [2] = test: Antiproliferative activity against human HCT116 cells assessed as reduction in cell growth measured after 72 hrs by CCK8 assay; format: functional, cell-based; conditions: HCT-116, 72 h
[3] = target: Tyrosine-protein kinase JAK2 (Homo sapiens, UniProt O60674); test: Inhibition of JAK2 (unknown origin) incubated for 40 mins in presence of ATP by Kinase-glo luminescence assay
Chain of Tyrosine-protein kinase JAK2 (O60674 whole entry): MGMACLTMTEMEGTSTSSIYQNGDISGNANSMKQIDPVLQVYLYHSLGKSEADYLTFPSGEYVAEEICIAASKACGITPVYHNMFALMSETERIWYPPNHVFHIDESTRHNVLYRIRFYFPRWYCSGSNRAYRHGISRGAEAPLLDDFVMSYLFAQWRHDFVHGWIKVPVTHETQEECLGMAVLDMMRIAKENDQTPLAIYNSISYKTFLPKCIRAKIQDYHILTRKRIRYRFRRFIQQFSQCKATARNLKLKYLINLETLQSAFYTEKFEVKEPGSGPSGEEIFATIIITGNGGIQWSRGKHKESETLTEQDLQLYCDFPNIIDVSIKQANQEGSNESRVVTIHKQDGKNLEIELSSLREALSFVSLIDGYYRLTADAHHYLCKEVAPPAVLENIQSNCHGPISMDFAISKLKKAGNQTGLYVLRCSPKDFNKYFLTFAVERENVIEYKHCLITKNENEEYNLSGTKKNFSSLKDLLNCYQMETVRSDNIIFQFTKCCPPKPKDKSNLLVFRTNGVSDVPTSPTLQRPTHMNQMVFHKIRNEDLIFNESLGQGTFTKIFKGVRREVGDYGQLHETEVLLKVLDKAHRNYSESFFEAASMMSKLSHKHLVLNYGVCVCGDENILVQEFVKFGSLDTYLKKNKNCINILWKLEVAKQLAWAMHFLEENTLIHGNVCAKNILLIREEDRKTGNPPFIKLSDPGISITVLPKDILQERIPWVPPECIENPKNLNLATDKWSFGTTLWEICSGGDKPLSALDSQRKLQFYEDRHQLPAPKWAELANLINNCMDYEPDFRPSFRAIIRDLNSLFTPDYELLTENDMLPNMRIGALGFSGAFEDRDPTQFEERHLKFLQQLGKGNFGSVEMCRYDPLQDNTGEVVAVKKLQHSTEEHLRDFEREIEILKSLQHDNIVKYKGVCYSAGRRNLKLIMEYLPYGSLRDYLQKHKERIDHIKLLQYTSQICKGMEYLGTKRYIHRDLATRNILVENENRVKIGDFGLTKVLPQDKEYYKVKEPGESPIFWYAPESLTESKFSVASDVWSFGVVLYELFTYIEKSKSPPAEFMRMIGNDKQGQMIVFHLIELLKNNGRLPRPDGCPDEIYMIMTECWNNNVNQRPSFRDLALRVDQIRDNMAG

[4] = target: T2, Tyrosine-protein kinase JAK3 (Homo sapiens, UniProt P52333); test: Inhibition of JAK3 (unknown origin) incubated for 40 mins in presence of ATP by Kinase-glo luminescence assay
T2 sequence (P52333 whole entry): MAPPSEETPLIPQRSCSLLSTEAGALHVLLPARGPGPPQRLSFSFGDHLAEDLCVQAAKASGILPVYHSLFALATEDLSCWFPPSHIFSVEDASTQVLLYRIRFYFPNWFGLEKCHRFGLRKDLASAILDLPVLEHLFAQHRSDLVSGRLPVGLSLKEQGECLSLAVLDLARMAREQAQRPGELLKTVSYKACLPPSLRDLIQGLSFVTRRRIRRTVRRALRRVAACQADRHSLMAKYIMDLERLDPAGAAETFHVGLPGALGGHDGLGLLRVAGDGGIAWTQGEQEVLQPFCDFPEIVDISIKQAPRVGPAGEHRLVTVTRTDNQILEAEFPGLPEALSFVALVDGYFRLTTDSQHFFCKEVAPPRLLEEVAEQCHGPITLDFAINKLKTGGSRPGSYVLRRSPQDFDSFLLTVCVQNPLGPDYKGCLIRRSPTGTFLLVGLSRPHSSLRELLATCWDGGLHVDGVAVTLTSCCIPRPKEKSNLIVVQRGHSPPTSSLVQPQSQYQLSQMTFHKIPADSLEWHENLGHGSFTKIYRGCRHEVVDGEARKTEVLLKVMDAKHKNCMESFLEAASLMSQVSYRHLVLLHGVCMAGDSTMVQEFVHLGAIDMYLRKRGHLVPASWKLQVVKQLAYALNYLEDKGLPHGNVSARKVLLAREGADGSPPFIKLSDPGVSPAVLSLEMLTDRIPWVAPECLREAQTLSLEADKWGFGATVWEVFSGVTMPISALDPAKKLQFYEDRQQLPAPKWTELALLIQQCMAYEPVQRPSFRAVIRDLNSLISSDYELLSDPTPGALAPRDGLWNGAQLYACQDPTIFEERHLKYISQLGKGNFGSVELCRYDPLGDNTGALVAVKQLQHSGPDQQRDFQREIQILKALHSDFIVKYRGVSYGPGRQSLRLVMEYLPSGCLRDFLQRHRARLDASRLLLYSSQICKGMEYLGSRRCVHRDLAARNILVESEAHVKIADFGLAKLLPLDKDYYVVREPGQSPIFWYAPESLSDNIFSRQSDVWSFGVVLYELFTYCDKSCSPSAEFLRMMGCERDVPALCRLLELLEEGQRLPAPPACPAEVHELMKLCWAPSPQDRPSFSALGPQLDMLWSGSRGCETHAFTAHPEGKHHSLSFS

Homo sapiens [5] = species on record: Homo sapiens; test: Selectivity for JAK2 (unknown origin) over Aurora B (unknown origin)
Homo sapiens [6] = species on record: Homo sapiens; test: Selectivity for JAK3 (unknown origin) over Aurora B (unknown origin)
Homo sapiens [7] = species on record: Homo sapiens; test: Selectivity for JAK2 (unknown origin) over Aurora A (unknown origin)
Homo sapiens [8] = species on record: Homo sapiens; test: Selectivity for JAK3 (unknown origin) over Aurora A (unknown origin)
Aurora kinase B = Aurora kinase B (Homo sapiens, UniProt Q96GD4); test: Inhibition of Aurora B (unknown origin) incubated for 40 mins in presence of ATP by Kinase-glo luminescence assay
Chain of Aurora kinase B (Q96GD4 whole entry): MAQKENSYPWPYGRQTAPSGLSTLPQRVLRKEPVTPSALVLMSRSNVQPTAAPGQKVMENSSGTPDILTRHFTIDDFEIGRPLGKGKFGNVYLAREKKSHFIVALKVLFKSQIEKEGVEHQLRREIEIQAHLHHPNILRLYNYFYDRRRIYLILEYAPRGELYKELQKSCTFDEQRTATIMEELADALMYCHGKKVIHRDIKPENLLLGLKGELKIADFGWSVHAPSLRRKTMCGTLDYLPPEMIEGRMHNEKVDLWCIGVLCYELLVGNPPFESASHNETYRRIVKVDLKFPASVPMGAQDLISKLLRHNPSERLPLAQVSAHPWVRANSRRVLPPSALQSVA
Method in brief: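 Kinase reaction at 30 °C for 40 min in 40 mM Tris pH 7.4, 10 mM MgCl2, 0.1 mg/ml BSA, 1 mM DTT, 10 µM ATP, kinase plus substrate; compounds added from 10% DMSO dilutions (1% DMSO final). Remaining ATP measured by Kinase-Glo Plus luminescence; IC50 from nonlinear regression, normalized dose-response fit.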

K562 [9] = test: Cell cycle arrest in human K562 cells assessed as accumulation of diploid cells at G2 phase at 10 uM incubated for 48 hrs by propidium iodide staining based flow cytometric analysis (reference value: 7.73 %); format: functional
K562 [10] = test: Cell cycle arrest in human K562 cells assessed as accumulation of diploid cells at S phase at 10 uM incubated for 48 hrs by propidium iodide staining based flow cytometric analysis (reference value: 35.94 %); format: functional
HCT-116 [11] = test: Cell cycle arrest in human HCT116 cells assessed as accumulation of diploid cells at G1 phase at 10 uM incubated for 48 hrs by propidium iodide staining based flow cytometric analysis (reference value: 77.62 %); format: functional
HCT-116 [12] = test: Cell cycle arrest in human HCT116 cells assessed as accumulation of diploid cells at G2 phase at 10 uM incubated for 48 hrs by propidium iodide staining based flow cytometric analysis (reference value: 10.46 %); format: functional
HCT-116 [13] = test: Cell cycle arrest in human HCT116 cells assessed as accumulation of diploid cells at S phase at 10 uM incubated for 48 hrs by propidium iodide staining based flow cytometric analysis (reference value: 11.92 %); format: functional
HCT-116 [14] = test: Cell cycle arrest in human HCT116 cells assessed as accumulation at […] phase at 10 uM incubated for 48 hrs by propidium iodide staining based flow cytometric analysis (reference value: 2.01 %); format: functional

| IC50 (Aurora kinase A) [nM] | IC50 (K562 [1]) [µM] | IC50 (HCT-116 [2]) [µM] | IC50 [3] [nM] | IC50 [4] [nM] | IC50 (Aurora kinase B) [nM] | Compound | other results |
| --- | --- | --- | --- | --- | --- | --- | --- |
| 2060 | > 10 | 1.59 | – | – | – | O=C(Nc1c[nH]nc1-c1nc(-c2ccc(CN3CCCCC3)cc2)c[nH]1)c1ccc(Cl)cc1 | – |
| – | 9.88 | 16.1 | – | – | – | CSc1nc(Cl)c(C)c(Nc2c[nH]nc2-c2ncc(-c3ccc(OCCCN4CCOCC4)cc3)[nH]2)n1 | – |
| 1520 | > 10 | > 10 | – | – | – | COc1ccc(C(=O)Nc2c[nH]nc2-c2nc(-c3ccc(CN4CCCCC4)cc3)c[nH]2)cc1 | – |
| 1130 | 2.5 | > 10 | 16 | 13 | – | O=C(Nc1c[nH]nc1-c1nc(-c2ccc(CN3CCCCC3)cc2)c[nH]1)c1cccc(Cl)c1 | Selectivity ratio (Homo sapiens [5]): 20; Selectivity ratio (Homo sapiens [6]): 20; Selectivity ratio (Homo sapiens [7]): 20; Selectivity ratio (Homo sapiens [8]): 20 |
| 466 | 4.34 | 5.21 | 1180 | – | 650 | O=C(Nc1c[nH]nc1-c1nc(-c2ccc(CN3CCOCC3)cc2)c[nH]1)c1ccc([N+](=O)[O-])cc1 | – |
| – | > 10 | > 10 | – | – | – | O=C(Nc1c[nH]nc1-c1nc(-c2ccc(CN3CCOCC3)cc2)c[nH]1)c1ccccc1 | – |
| 2510 | 2.63 | > 10 | – | 64 | – | O=C(Nc1c[nH]nc1-c1nc(-c2ccc(CN3CCOCC3)cc2)c[nH]1)c1ccc(Cl)cc1 | – |
| 359 | 5.65 | > 10 | 14 | 24 | > 1000 | COc1ccc(C(=O)Nc2c[nH]nc2-c2nc(-c3ccc(CN4CCOCC4)cc3)c[nH]2)cc1 | Selectivity ratio (Homo sapiens [5]): 20; Selectivity ratio (Homo sapiens [6]): 20; Selectivity ratio (Homo sapiens [7]): 20; Selectivity ratio (Homo sapiens [8]): 20 |
| 145 | 10 | > 10 | 8 | 23 | – | Cc1nc(Cl)cc(Nc2c[nH]nc2-c2nc(-c3ccc(CN4CCOCC4)cc3)c[nH]2)n1 | – |
| – | – | – | – | – | 62 | O=C(Nc1c[nH]nc1-c1nc2ccc(CN3CCOCC3)cc2[nH]1)NC1CC1 [AT-9283] | Activity (K562 [9]): 14.99%; Activity (K562 [10]): 32.31%; Activity (HCT-116 [11]): 66.56%; Activity (HCT-116 [12]): 25.19%; Activity (HCT-116 [13]): 8.24%; Activity (HCT-116 [14]): 1.98% |
